Each structure is given as a SMILES string. Where a SMILES comes first, the peptide text is derived from it.

One test concerns Mus musculus. Put plainly: Hypoglycemic activity at the lowest dose that causing 20% blood glucose decrease (fasting mice, po). The format is functional.
Conditions: not given
In outline:
(§1)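 Male ICR-CD1 mice, 5 weeks old, fasted 18 h, groups of five. Given orally as a suspension in 0.5% (carboxymethyl)cellulose-0.14 M NaCl, 1 mL/kg; vehicle-treated control group run in parallel. Doses 500, 250, 100, 50, 25 and 10 mg/kg. Blood drawn from carotid 1 h after dosing; glucose measured enzymatically by glucose-oxidase-peroxidase; Student's t test (p < 0.05).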
`O=C(N[C@@H](Cc1ccccc1)C(=O)O)C1CCCCC1`: the Dose is 100 mg/kg.
The same measure, in the same setting: for `CCOc1ccc(C(=O)N[C@@H](Cc2ccccc2)C(=O)O)cc1` the value was 100 mg/kg.
The same measure, in the same setting: for `O=C(N[C@@H](Cc1ccccc1)C(=O)O)c1ccc2c(c1)CCC2` the value was 250 mg/kg; for `O=C(N[C@@H](Cc1ccccc1)C(=O)O)C1CCCC1`, 50 mg/kg; for `O=C(N[C@@H](Cc1ccccc1)C(=O)O)c1ccc2ccccc2c1`, 250 mg/kg.
The same measure, in the same setting: the result for `O=C(NC(Cc1ccccc1)C(=O)O)c1ccccc1` (configuration not stated) reads 500 mg/kg; that for `O=C(N[C@@H](Cc1ccccc1)C(=O)O)c1ccccc1`, 150 mg/kg; that for `O=C(N[C@@H](Cc1ccccc1)C(=O)O)C1CC=CCC1` (some centres not stated), 100 mg/kg.
As for `COc1ccc(C(=O)N[C@@H](Cc2ccccc2)C(=O)O)cc1`, the Dose turned out to be 100 mg/kg.
`O=C(N[C@@H](Cc1ccccc1)C(=O)O)c1cc2ccccc2o1` returned a Dose of 100 mg/kg.
Same read-out and setting: the result for `O=C(N[C@@H](Cc1ccccc1)C(=O)O)c1ccc2c(c1)OCO2` reads 100 mg/kg.
Same read-out and setting: the result for `Cc1ccc(C(=O)N[C@@H](Cc2ccccc2)C(=O)O)cc1` reads 100 mg/kg; that for `CCCCNC(=O)NS(=O)(=O)c1ccc(C)cc1` [TOLBUTAMIDE], 25 mg/kg.

The next test concerns Mus musculus. Put plainly: Hypoglycemic activity was determined as decrease in blood glucose at a dose 250 mg/kg in fasting mice after peroral administration. It counts as functional. Particulars: route oral. In a few lines: as §1
As for `O=C(O)[C@H](Cc1ccccc1)NCc1ccccc1`, the Decrease is <20%.
The same measure, in the same setting: the result for `Cc1cccc(C(=O)N[C@@H](Cc2ccccc2)C(=O)O)c1` reads <20%.
Regarding `O=C(O)/C(=C/c1ccccc1)NC(=O)c1ccccc1`, the Decrease is given as <20%.
Take `O=C(O)/C(=C\c1ccccc1)NC(=O)c1ccccc1`: the Decrease is listed as <20%.
The same measure, in the same setting: for `CC(=O)N1CCC[C@H]1C(=O)N[C@@H](Cc1ccccc1)C(=O)O` (Ac-Pro-Phe-OH) the value was <20%.
As for `O=C(N[C@H](Cc1ccccc1)C(=O)O)C1CCCC1`, the Decrease is <20%.
Still for that read-out and setting: the result for `O=C(N[C@@H](Cc1ccccc1)C(=O)O)c1cccc2ccccc12` reads <20%; that for `Cc1ccccc1C(=O)N[C@@H](Cc1ccccc1)C(=O)O`, <20%.
On the same count and under the same terms, for `O=C(N[C@@H](Cc1ccccc1)C(=O)O)c1ccncc1` the value was <20%.
Take `O=C(O)[C@@H]1Cc2ccccc2CN1C(=O)c1ccccc1`: the Decrease was <20%.
Still for that read-out and setting: for `O=C(N[C@H](Cc1ccccc1)C(=O)O)c1ccccc1` the value was <20%.
On the same count and under the same terms, for `O=C(N[C@@H](Cc1ccccc1)C(=O)O)c1ccc2ncccc2c1` the value was <20%.
The same measure, in the same setting: the result for `O=C(O)[C@H](Cc1ccccc1)NC(=O)[C@H]1CCCN1C(=O)c1ccccc1` reads <20%; that for `O=C(N[C@@H](Cc1ccccc1)C(=O)O)c1ccc2ccccc2n1`, <20%.
As for `O=C(O)[C@H]1Cc2ccccc2CN1C(=O)c1ccccc1`, the Decrease is <20%.
On the same count and under the same terms, the result for `O=C(N[C@@H](Cc1ccccc1)C(=O)O)c1cnc2ccccc2c1` reads <20%; that for `O=C(N[C@@H](Cc1ccccc1)C(=O)O)C1CCCCCC1`, <20%; that for `O=C(N[C@@H](Cc1ccccc1)C(=O)O)c1cccnc1`, <20%.
For `O=C(O)[C@H](Cc1ccccc1)NC(=O)[C@@H]1CCCN1C(=O)c1ccccc1`, the Decrease was <20%.

These data come from ChEMBL document CHEMBL1124000, “N-acylphenylalanines and related compounds. A new class of oral hypoglycemic agents” (1988).
